According to ChEMBL document CHEMBL3804766, “Discovery of Dual Inhibitors for Wild Type and D816V Mutant of c-KIT Kinase through Virtual and Biochemical Screening of Natural Products” (J Nat Prod, 2016):

Tests used:
[1] = system: Mast/stem cell growth factor receptor Kit (Homo sapiens), P10721 [D816V]; assay: Inhibition of c-KIT D816V mutant (unknown origin) expressed in HEK293 cells assessed as remaining activity at 100 uM incubated for 1 hr with shaking by qPCR method relative to control; type: cell-based
Sequence of Mast/stem cell growth factor receptor Kit (Homo sapiens), P10721 [D816V] (P10721 whole entry D816V): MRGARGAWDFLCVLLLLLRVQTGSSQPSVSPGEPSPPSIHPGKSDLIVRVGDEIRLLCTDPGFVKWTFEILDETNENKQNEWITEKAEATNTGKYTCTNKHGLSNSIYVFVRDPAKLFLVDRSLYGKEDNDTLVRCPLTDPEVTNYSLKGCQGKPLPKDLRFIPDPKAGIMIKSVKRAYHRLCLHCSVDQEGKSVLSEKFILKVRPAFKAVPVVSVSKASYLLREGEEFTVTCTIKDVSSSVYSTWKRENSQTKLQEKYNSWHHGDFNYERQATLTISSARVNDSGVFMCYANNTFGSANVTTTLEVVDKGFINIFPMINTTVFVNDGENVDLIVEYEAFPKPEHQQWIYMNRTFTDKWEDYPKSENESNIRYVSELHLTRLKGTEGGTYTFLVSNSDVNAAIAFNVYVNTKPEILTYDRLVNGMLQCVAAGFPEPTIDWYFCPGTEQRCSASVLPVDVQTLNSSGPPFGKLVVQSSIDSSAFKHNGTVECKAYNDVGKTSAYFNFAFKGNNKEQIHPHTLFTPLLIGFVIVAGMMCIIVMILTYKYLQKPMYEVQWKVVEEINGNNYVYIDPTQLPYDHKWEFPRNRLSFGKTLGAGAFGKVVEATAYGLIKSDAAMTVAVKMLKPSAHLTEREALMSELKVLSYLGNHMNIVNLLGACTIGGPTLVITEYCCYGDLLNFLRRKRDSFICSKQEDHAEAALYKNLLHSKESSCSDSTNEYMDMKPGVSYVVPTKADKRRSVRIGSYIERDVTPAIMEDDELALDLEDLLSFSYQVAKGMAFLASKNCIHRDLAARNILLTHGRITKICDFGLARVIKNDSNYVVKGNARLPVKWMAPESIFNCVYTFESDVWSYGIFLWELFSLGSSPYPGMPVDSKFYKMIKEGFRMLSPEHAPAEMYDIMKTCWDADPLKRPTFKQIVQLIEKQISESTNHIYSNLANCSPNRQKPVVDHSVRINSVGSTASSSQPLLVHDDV
How it was run: (§1)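 Competition binding assay run at a single 100 μM concentration, added from 40× DMSO stocks. Tagged kinase was combined with immobilized biotinylated ligand on streptavidin magnetic beads in SeaBlock/0.17× PBS/0.05% Tween 20/6 mM DTT for 1 h at RT with shaking. Beads were washed, then eluted with 0.5 μM free ligand for 30 min. Eluted kinase was quantified by qPCR as percent of control.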

[2] = molecular target: T1, Mast/stem cell growth factor receptor Kit (Homo sapiens, UniProt P10721); assay: Inhibition of wild type c-KIT (unknown origin) expressed in T7-phage infected Escherichia coli BL21 assessed as remaining activity at 100 uM incubated for 1 hr with shaking by qPCR method relative to control; how it was run: as §1
T1 sequence (P10721 whole entry, the tested form may be a part): as the sequence (P10721 whole entry D816V) above, with V816D counted along it

[3] = species: Homo sapiens; assay: Selectivity ratio of IC50 for wild type His-tagged c-KIT (544 to 976 amino acids) (unknown origin) to IC50 for N-terminal GST-His-tagged c-KIT (544 to 976 amino acids) D816V mutant (unknown origin)
[4] = molecular target: Mast/stem cell growth factor receptor Kit (Homo sapiens, UniProt P10721, D816V); assay: Inhibition of N-terminal GST-His-tagged c-KIT (544 to 976 amino acids) D816V mutant (unknown origin) expressed in Sf9 insect cells using poly[Glu:Tyr] (4:1) as substrate preincubated for 20 mins followed by [33P-gamma]ATP addition and subsequent inhibition for 2 hrs by radiometric assay
Sequence of Mast/stem cell growth factor receptor Kit (Homo sapiens, UniProt P10721, D816V) (P10721 26-976 D816V limits assumed): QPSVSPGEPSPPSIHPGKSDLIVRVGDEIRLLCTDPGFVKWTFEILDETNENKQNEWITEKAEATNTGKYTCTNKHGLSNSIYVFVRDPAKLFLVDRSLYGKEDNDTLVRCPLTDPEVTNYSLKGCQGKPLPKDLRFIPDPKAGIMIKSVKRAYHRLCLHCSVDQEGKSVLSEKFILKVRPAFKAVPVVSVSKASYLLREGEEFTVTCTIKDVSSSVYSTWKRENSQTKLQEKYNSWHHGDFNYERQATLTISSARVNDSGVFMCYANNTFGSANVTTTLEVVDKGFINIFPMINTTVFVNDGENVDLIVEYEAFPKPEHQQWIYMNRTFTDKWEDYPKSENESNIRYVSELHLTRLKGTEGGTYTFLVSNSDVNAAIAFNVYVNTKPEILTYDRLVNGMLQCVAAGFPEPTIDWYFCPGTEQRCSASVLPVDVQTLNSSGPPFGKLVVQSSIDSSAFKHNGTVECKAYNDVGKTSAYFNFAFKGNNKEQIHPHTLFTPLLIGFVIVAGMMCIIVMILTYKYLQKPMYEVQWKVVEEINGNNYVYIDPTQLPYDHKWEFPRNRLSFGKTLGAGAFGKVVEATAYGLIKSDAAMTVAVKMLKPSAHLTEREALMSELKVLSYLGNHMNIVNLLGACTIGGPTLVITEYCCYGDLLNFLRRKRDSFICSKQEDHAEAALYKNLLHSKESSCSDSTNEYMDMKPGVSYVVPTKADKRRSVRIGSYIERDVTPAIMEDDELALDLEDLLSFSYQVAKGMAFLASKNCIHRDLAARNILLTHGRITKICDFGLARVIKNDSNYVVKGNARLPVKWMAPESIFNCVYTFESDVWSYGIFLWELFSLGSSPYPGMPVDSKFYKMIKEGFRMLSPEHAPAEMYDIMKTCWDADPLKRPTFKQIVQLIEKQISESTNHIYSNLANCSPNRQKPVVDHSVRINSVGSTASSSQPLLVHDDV
How it was run: (§2)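 Compounds were serially diluted in DMSO and preincubated with enzyme for 20 min at RT. Final ATP was 1 μM. Reaction ran 2 h at RT, read by filter binding. Percent activity was taken relative to DMSO, and IC50 came from curve fitting.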

[5] = molecular target: T1, Mast/stem cell growth factor receptor Kit; assay: Inhibition of wild type His-tagged c-KIT (544 to 976 amino acids) (unknown origin) expressed in insect cells using poly[Glu:Tyr] (4:1) as substrate preincubated for 20 mins followed by [33P-gamma]ATP addition and subsequent inhibition for 2 hrs by radiometric assay; how it was run: as §2

SMILES | Activity [1] | Kinase binding remaining, % of control [2] | Ratio IC50 [3] | IC50 [4] | IC50 [5]
O=C1c2c(O)cc(O)cc2O[C@H](c2ccc(O)c(O)c2)[C@H]1O | 15% | 12% |  |  | 
COc1ccc(/C=C2\Oc3cc(O)ccc3C2=O)cc1 | 15% | 0% | > 10 | 1400 nM | 15.6 µM
COc1ccc(-c2cc(=O)c3c(O)c(OC)c(O)cc3o2)cc1 [PECTOLINARIGENIN] | 3% | 0% |  | 600 nM | 1.5 µM
COc1c(O)c(O)c2oc(-c3ccccc3)cc(=O)c2c1OC | 0% | 1% |  | 500 nM | 7.8 µM
